Test results from ChEMBL document CHEMBL1123208, “Quantitative structure-activity relationship of the mutagenicity of substituted N-nitroso-N-benzylmethylamines: possible implications for carcinogenicity” (J Med Chem, 1986).
Values belong to the compound of their own block, whether it stands above or below them.

What was measured:
[1] = Concentration in nmol/plate to induce 50 revertants/plate.; format: ADME
Procedure, shortened: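 Ames plate incorporation, S. typhimurium TA 1535, Aroclor-induced male hamster liver S9; duplicate plates, 10-point range 1–1000 µg/plate; 37 °C, 48 h; revertants counted by hand tally. Potency index: concentration (nmol/plate) inducing 50 revertants/plate, taken from linear portion of dose–response curve.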

Salmonella typhimurium [2] = experiment: Mutagenicity against Salmonella tester strain TA 1535 without hamster S9 mix (3 mg/plate) in cells.; format: functional, Salmonella enterica subsp. enterica serovar Typhimurium
Salmonella typhimurium [3] = experiment: compound was tested for mutagenicity against Salmonella tester strain TA 1535 with hamster S9 mix (3 mg/plate) in cells at dose of 500 ug
Salmonella typhimurium [4] = experiment: compound was tested for mutagenicity against Salmonella tester strain TA 1535 with out hamster S9 mix (3 mg/plate) in cells at dose of 500 ug
Salmonella typhimurium [5] = experiment: compound was tested for mutagenicity against Salmonella tester strain TA 1535 with hamster S9 mix (3 mg/plate) in cells at dose of 1000 ug; format: functional, Salmonella enterica subsp. enterica serovar Typhimurium
Procedure, shortened: (§1)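 Plate incorporation assay in S. typhimurium TA 1535 with Aroclor-induced male hamster liver S9 (3 mg/plate). Compound in Me2SO, 1–1000 µg/plate, duplicate plates, mean revertants/plate; incubated 37 °C for 48 h, colonies hand-counted. Positive if two consecutive doses gave revertants more than twice the concurrent control mean.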

Salmonella typhimurium [6] = experiment: compound was tested for mutagenicity against Salmonella tester strain TA 1535 with hamster S9 mix (3 mg/plate) in cells at dose of 100 ug; format: functional, Salmonella enterica subsp. enterica serovar Typhimurium; procedure, shortened: as §1
Salmonella typhimurium [7] = experiment: compound was tested for mutagenicity against Salmonella tester strain TA 1535 with hamster S9 mix (3 mg/plate) in cells at dose of 10 ug; format: functional, Salmonella enterica subsp. enterica serovar Typhimurium; procedure, shortened: as §1
Salmonella typhimurium [8] = experiment: compound was tested for mutagenicity against Salmonella tester strain TA 1535 with hamster S9 mix (3 mg/plate) in cells at dose of 1 ug; format: functional, Salmonella enterica subsp. enterica serovar Typhimurium; procedure, shortened: as §1
Salmonella typhimurium [9] = experiment: compound was tested for mutagenicity against Salmonella tester strain TA 1535 with hamster S9 mix (3 mg/plate) in cells at dose of 2.5 ug; format: functional, Salmonella enterica subsp. enterica serovar Typhimurium; procedure, shortened: as §1
Salmonella typhimurium [10] = experiment: compound was tested for mutagenicity against Salmonella tester strain TA 1535 with hamster S9 mix (3 mg/plate) in cells at dose of 250 ug; format: functional, Salmonella enterica subsp. enterica serovar Typhimurium; procedure, shortened: as §1
Salmonella typhimurium [11] = experiment: compound was tested for mutagenicity against Salmonella tester strain TA 1535 with hamster S9 mix (3 mg/plate) in cells at dose of 25 ug; format: functional, Salmonella enterica subsp. enterica serovar Typhimurium; procedure, shortened: as §1
Salmonella typhimurium [12] = experiment: compound was tested for mutagenicity against Salmonella tester strain TA 1535 with hamster S9 mix (3 mg/plate) in cells at dose of 500 ug; format: functional, Salmonella enterica subsp. enterica serovar Typhimurium; procedure, shortened: as §1
Salmonella typhimurium [13] = experiment: compound was tested for mutagenicity against Salmonella tester strain TA 1535 with hamster S9 mix (3 mg/plate) in cells at dose of 5 ug; format: functional, Salmonella enterica subsp. enterica serovar Typhimurium; procedure, shortened: as §1
Salmonella typhimurium [14] = experiment: compound was tested for mutagenicity against Salmonella tester strain TA 1535 with out hamster S9 mix (3 mg/plate) in cells at dose of 1000 ug; format: functional, Salmonella enterica subsp. enterica serovar Typhimurium
Procedure, shortened: (§2)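 Plate incorporation assay in S. typhimurium TA 1535 without S9 activation. Compound in Me2SO, 1–1000 µg/plate, duplicate plates, mean revertants/plate; incubated 37 °C for 48 h, colonies hand-counted. Positive if two consecutive doses gave revertants more than twice the concurrent control mean.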

Salmonella typhimurium [15] = experiment: compound was tested for mutagenicity against Salmonella tester strain TA 1535 with out hamster S9 mix (3 mg/plate) in cells at dose of 100 ug; format: functional, Salmonella enterica subsp. enterica serovar Typhimurium; procedure, shortened: as §2
Salmonella typhimurium [16] = experiment: compound was tested for mutagenicity against Salmonella tester strain TA 1535 with out hamster S9 mix (3 mg/plate) in cells at dose of 10 ug; format: functional, Salmonella enterica subsp. enterica serovar Typhimurium; procedure, shortened: as §2
Salmonella typhimurium [17] = experiment: compound was tested for mutagenicity against Salmonella tester strain TA 1535 with hamster S9 mix (3 mg/plate) in cells.; format: functional, Salmonella enterica subsp. enterica serovar Typhimurium; procedure, shortened: as §1
Salmonella typhimurium [18] = experiment: compound was tested for mutagenicity against Salmonella tester strain TA 1535 with hamster S9 mix (3 mg/plate) in cells. Activity expressed as no. of cells; format: functional, Salmonella enterica subsp. enterica serovar Typhimurium; procedure, shortened: as §1
Salmonella typhimurium [19] = experiment: compound was tested for mutagenicity against Salmonella tester strain TA 1535 with out hamster S9 mix (3 mg/plate) in cells.; format: functional, Salmonella enterica subsp. enterica serovar Typhimurium; procedure, shortened: as §2
Salmonella typhimurium [20] = experiment: compound was tested for mutagenicity against Salmonella tester strain TA 1535 with out hamster S9 mix (3 mg/plate) in cells at dose of 1 ug; format: functional, Salmonella enterica subsp. enterica serovar Typhimurium; procedure, shortened: as §2
Salmonella typhimurium [21] = experiment: compound was tested for mutagenicity against Salmonella tester strain TA 1535 with out hamster S9 mix (3 mg/plate) in cells at dose of 2.5 ug; format: functional, Salmonella enterica subsp. enterica serovar Typhimurium; procedure, shortened: as §2
Salmonella typhimurium [22] = experiment: compound was tested for mutagenicity against Salmonella tester strain TA 1535 with out hamster S9 mix (3 mg/plate) in cells at dose of 250 ug; format: functional, Salmonella enterica subsp. enterica serovar Typhimurium; procedure, shortened: as §2
Salmonella typhimurium [23] = experiment: compound was tested for mutagenicity against Salmonella tester strain TA 1535 with out hamster S9 mix (3 mg/plate) in cells at dose of 25 ug; format: functional, Salmonella enterica subsp. enterica serovar Typhimurium; procedure, shortened: as §2
Salmonella typhimurium [24] = experiment: compound was tested for mutagenicity against Salmonella tester strain TA 1535 with out hamster S9 mix (3 mg/plate) in cells at dose of 500 ug; format: functional, Salmonella enterica subsp. enterica serovar Typhimurium; procedure, shortened: as §2
Salmonella typhimurium [25] = experiment: compound was tested for mutagenicity against Salmonella tester strain TA 1535 with out hamster S9 mix (3 mg/plate) in cells at dose of 50 ug; format: functional, Salmonella enterica subsp. enterica serovar Typhimurium; procedure, shortened: as §2
Salmonella typhimurium [26] = experiment: compound was tested for mutagenicity against Salmonella tester strain TA 1535 with out hamster S9 mix (3 mg/plate) in cells at dose of 5 ug; format: functional, Salmonella enterica subsp. enterica serovar Typhimurium; procedure, shortened: as §2
Salmonella typhimurium [27] = experiment: compound was tested for mutagenicity against Salmonella tester strain TA 1535 with hamster S9 mix (3 mg/plate) in cells at dose of 50 ug; format: functional, Salmonella enterica subsp. enterica serovar Typhimurium; procedure, shortened: as §1

Log 1/C [1]: -1.961
Compound: CN(Cc1cccc(C(F)(F)F)c1)N=O
Activity (Salmonella typhimurium [2]): 21
No. of revertants per plate (Salmonella typhimurium [3]): 127
No. of revertants per plate (Salmonella typhimurium [4]): 18

Compound: CN(Cc1cccc(Cl)c1)N=O
Log 1/C [1]: -1.512
Activity (Salmonella typhimurium [2]): 17
No. of revertants per plate (Salmonella typhimurium [3]): 215
No. of revertants per plate (Salmonella typhimurium [4]): 15

Compound: COC(=O)c1ccc(CN(C)N=O)cc1
Activity (Salmonella typhimurium [2]): 14
No. of revertants per plate (Salmonella typhimurium [3]): 18
No. of revertants per plate (Salmonella typhimurium [4]): 15

Compound: COc1cccc(CN(C)N=O)c1
Log [1]: -1.886 (degrees C)-1
Activity (Salmonella typhimurium [2]): 25
No. of revertants per plate (Salmonella typhimurium [3]): 145
No. of revertants per plate (Salmonella typhimurium [4]): 18

Compound: CN(Cc1cccc(Br)c1)N=O
Log 1/C [1]: -1.552
Activity (Salmonella typhimurium [2]): 11
No. of revertants per plate (Salmonella typhimurium [3]): 223
No. of revertants per plate (Salmonella typhimurium [4]): 11

Compound: Cc1cccc(CN(C)N=O)c1
Log 1/C [1]: -3.039
Activity (Salmonella typhimurium [2]): 16
No. of revertants per plate (Salmonella typhimurium [3]): 106
No. of revertants per plate (Salmonella typhimurium [4]): 14

Compound: CN(Cc1ccc(Br)cc1)N=O
Log 1/C [1]: -1.998
Activity (Salmonella typhimurium [2]): 12
No. of revertants per plate (Salmonella typhimurium [5]): 201
No. of revertants per plate (Salmonella typhimurium [6]): 64
No. of revertants per plate (Salmonella typhimurium [7]): 14
No. of revertants per plate (Salmonella typhimurium [8]): 12
No. of revertants per plate (Salmonella typhimurium [9]): 12
No. of revertants per plate (Salmonella typhimurium [10]): 155
No. of revertants per plate (Salmonella typhimurium [11]): 21
No. of revertants per plate (Salmonella typhimurium [12]): 183
No. of revertants per plate (Salmonella typhimurium [13]): 15
No. of revertants per plate (Salmonella typhimurium [14]): 15
No. of revertants per plate (Salmonella typhimurium [15]): 16
No. of revertants per plate (Salmonella typhimurium [16]): 18
Activity (Salmonella typhimurium [17]): 13
Activity (Salmonella typhimurium [18]): 17
Activity (Salmonella typhimurium [19]): 14
No. of revertants per plate (Salmonella typhimurium [20]): 14
No. of revertants per plate (Salmonella typhimurium [21]): 13
No. of revertants per plate (Salmonella typhimurium [22]): 11
No. of revertants per plate (Salmonella typhimurium [23]): 14
No. of revertants per plate (Salmonella typhimurium [24]): 13
No. of revertants per plate (Salmonella typhimurium [25]): 10
No. of revertants per plate (Salmonella typhimurium [26]): 21
No. of revertants per plate (Salmonella typhimurium [27]): 32

Compound: CN(Cc1cccc([N+](=O)[O-])c1)N=O
Log 1/C [1]: -1.796
